# Screening results as filed in PubChem BioAssay.
# Only some compounds are listed: those with a hit (about 8.8% of all), similar ones and a draw of the others.
# SF-1 act = activates the human nuclear receptor SF-1 | activation, % at 10 µM | 65,000 tested, 1.9% active | CHO-K1 Gal4-SF-1 LBD luciferase reporter; % increase over DMSO SF-1-specific signal | AID 522;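 active = activation above the mean activation of all tested compounds plus 3 SD, cut at about 50% in these data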
#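 Material: Transient Gal4-SF-1 LBD reporter, CHO-K1 | Input: 4,000 cells/well | Dosing: One dose, 10 µM compound, 1% DMSO | Incubation: 20 h compound treatment, 37 °C | Detection: SteadyLite luciferase luminescence | Evaluation: Percent activation relative to DMSO median and mock-transfected background | Benchmarks: DMSO-treated SF-1-transfected cells as negative, DMSO-treated mock-transfected cells lacking SF-1 as background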
# S1P3 ag = agonists of human S1P3 receptor; Q99500; S1P3 NFAT-BLA reporter cells, agonism, FRET ratio; relative to 1 µM S1P, basal subtracted; activation, % at 4.5 µM; 60,000 tested, 0.1% active;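 active = activation above the screen-wide mean plus 3 SD, cut at about 4.5% in these data, passing the limit was not always enough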
#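 Material: Human S1P3 NFAT-BLA reporter CHO cells | Incubation: Overnight plating, 4 h compound 37 °C, 2 h substrate RT | Signal: FRET β-lactamase substrate fluorescence, excitation 405 nm, 460/535 nm emission ratio, background-subtracted | Compound: 4.5 µM final, single dose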
# S1P1 ag pot = agonists and agonism potentiators of human S1P1 receptor | P21453 | S1P1 CRE-bla cells, forskolin, beta-lactamase FRET, potentiator mode; S1P1 agonist co-added at EC20, 2 nM; 100% = saturating reference agonist, 0% = basal | activation, % at 9.5 µM | 56,000 tested, 0.57% active;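 active = activation above a cutoff set at the mean activation of all tested compounds plus 3 SD, cut at about 54% in these data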;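 note: forskolin at 4 µM as EC80 and the EC20 agonist is SEW2871; 100% = SEW2871 at its EC100 plus forskolin at EC80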
# RORa activator = activators of human nuclear receptor RORA | P35398 | CHO-K1 Gal4-RORA LBD luciferase reporter, luminescence; percent increase over mock-subtracted basal signal | activation, % at 10 µM | 65,000 tested, 1.5% active | AID 560;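 active = activation above the mean of all tested compounds plus 3 SD, cut at about 49% in these data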;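 note: 0% = DMSO-treated RORA cells and 100% = added signal equal to DMSO minus mock-transfected cells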
# M1 antagonist = antagonists of rat M1 muscarinic receptor; P08482; CHO-M1 cells, Fluo-4 calcium, ACh EC80 antagonist mode; hits give low values; B-score at 10 µM; 64,000 tested, 3.4% active;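 active = calcium fluorescence response, raw or row-and-column corrected B-score, differing from the plate sample mean either way at a set confidence level, mostly lower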
# M1 ag = activates the M1 muscarinic receptor | CHO-M1 cells, Fluo-4 calcium fluorescence, agonist mode; hits give high values | B-score at 10 µM | 64,000 tested, 3% active | AID 626;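 active = fluorescence rise, raw or as B-score row- and column-corrected plate score, outside the 99.7% band of its plate's samples, either direction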
# M1 agonist conf = rat M1 muscarinic agonism, confirmation; shares compounds with M1 ag; fluorescence change (max-min) at 10 µM; CHO-M1 cells, Fluo-4 calcium fluorescence, agonist mode; actives lie on both sides; 1,700 tested, 19% active; AID 1488;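 active = fluorescence change differs from the solvent-only DMSO control mean at a set confidence level in both duplicate runs; inconclusive = differs from solvent-only control mean in just one of two runs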;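 note: an EC20 dose of acetylcholine follows compound addition during the same imaging run; raw fluorescence intensity difference in instrument units with no normalization to controls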
# M4 agonist ctr = counter-screen for M1 agonists: activity at rat M4 receptor; shares compounds with M1 ag; CHO M4/Gqi5 cells, Fluo-4 calcium fluorescence, agonist mode; actives lie on both sides; fluorescence change (max-min) at 10 µM; 1,700 tested, 9% active; AID 1741;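 active = fluorescence change differing from the plate's solvent-only control wells at 99.7% confidence in both duplicates, whether higher or lower; inconclusive = differs from solvent controls in only one of two duplicates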
# Target sequence (P08485 whole entry, looked up): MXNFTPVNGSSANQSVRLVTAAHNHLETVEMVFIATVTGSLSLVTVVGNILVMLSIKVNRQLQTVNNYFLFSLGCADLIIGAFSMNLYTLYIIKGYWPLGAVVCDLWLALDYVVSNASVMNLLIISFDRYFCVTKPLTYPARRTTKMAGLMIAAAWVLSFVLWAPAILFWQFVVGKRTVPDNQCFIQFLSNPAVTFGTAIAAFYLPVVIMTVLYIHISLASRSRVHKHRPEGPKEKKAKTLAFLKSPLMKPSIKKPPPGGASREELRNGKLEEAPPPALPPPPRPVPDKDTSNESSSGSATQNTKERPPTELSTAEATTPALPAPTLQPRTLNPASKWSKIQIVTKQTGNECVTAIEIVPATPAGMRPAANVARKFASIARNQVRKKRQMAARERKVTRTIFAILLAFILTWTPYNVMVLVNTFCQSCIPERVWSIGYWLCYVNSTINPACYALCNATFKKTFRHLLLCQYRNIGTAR
# * marks the source's active call; other numbers are inactive results; u = inconclusive; x = no result shown.
SMILES,SF-1 act,S1P3 ag,S1P1 ag pot,RORa activator,M1 antagonist,M1 ag,M1 agonist conf,M4 agonist ctr
CCC(CC)C(=O)NCCc1cc2c(C)ccc(C)c2[nH]c1=O,10,-1,4,-3,-0.39,-2.2,x,x
COc1cc(C(=O)Nc2ccc3c(c2)OCCO3)ccc1OC(C)C,54*,-1,34,45,0.73,3.7*,-25,-40
CCOC(=O)C1CCCN(CC(O)COc2ccc(OC)cc2C(C)(C)C)C1 (stereo not given),-11,0,-52,-21,-6.7*,20*,335*,-17
CCOC(=O)C1C(=O)Nc2nc3ccccc3n2C1C(C)C (stereo not given),-8,0,0,-16,-0.28,-0.68,x,x
Cc1ccc2c(CN3CCN(CCO)CC3)cc(=O)oc2c1,7,-2,-4,-6,0.24,-0.41,x,x
O=C(OCC(=O)N1CCc2ccccc21)C1=COCCO1,2,0,6,4,0.069,0.7,x,x
CCOC(=O)CNC(=O)CSc1nc(N)cc(N)n1,3,0,1,-6,0.093,-0.53,x,x
CCN1CC=C2C(C#N)=C(N)C(C#N)(C#N)[C@H](c3cccc(OC)c3OC)[C@H]2C1,-2,-4,7,-13,-1.8,271*,307*,u
O=C(COC(=O)Cc1cccs1)Nc1ccccc1,-10,-1,14,12,-0.094,0.095,x,x
COc1ccc(-c2noc(N3CCC(C(=O)N4CCN(c5ccccn5)CC4)CC3)n2)cc1,-18,0,6,7,-2.2,2.4*,18,-13
CN1C=CC(=C2C(=O)c3ccccc3C2=O)C=C1,16,-1,-23,52*,2.6*,33*,-30,u
c1ccc(-c2nc(NCCCN3CCOCC3)c3ccccc3n2)cc1,6,0,x,-4,-0.15,2.6*,-8.4,-11
COc1ccc2c(c1OC)C(=O)N1c3ccccc3C(=O)N(c3ccccc3F)C21 (stereo not given),15,-8,-22,-25,0.095,9.3*,-26*,-92*
Cc1cc(-c2ccco2)c(C#N)c2nc3ccccc3n12,10,x,x,32,0.35,11*,u,15
CCOc1cc(C2C(C#N)=C(N)Oc3n[nH]c(-c4ccccc4)c32)ccc1O (stereo not given),17,0,-19,-14,-0.052,1.2,x,x
CCOC(=O)c1cc2c(=O)n3cccc(C)c3nc2n(Cc2ccco2)c1=NC(=O)c1cccnc1,3,0,-22,-2,-0.9,40*,180*,44
CCCC12CN3CC(CCC)(CN(C1)C3C(O)C(O)C(O)CO)C2=O (stereo not given),0,-2,-5,-3,-0.76,-0.22,x,x
O=C(Nc1ccccc1)N1CC=C(c2ccc(F)cc2)CC1,38,-2,20,66*,-3.2*,5.4*,u,u
CCOC(=O)C1CCCN(C(=O)c2ccc3c(c2)NC(=O)C(N2CCOCC2)S3)C1 (stereo not given),0,0,11,8,-0.24,-1.2,x,x
COc1ccc(CNC(=O)CSc2nnc(C)s2)cc1,8,0,2,-14,1.2,0.12,x,x
O=C1c2ccccc2C(=O)N1CSc1ncccn1,2,-1,x,-14,-0.49,-0.2,x,x
Cc1c(N2C(=O)CSC23C(=O)Nc2ccccc23)c(=O)n(-c2ccccc2)n1C (stereo not given),-9,-1,-27,4,0.081,0.4,x,x
CC1CCCCC1NS(=O)(=O)c1ccc(S(=O)(=O)NCc2ccncc2)cc1 (stereo not given),-70,-1,48,-69,-0.49,3.5*,-11,-9.6
Clc1ccccc1-c1nnc2sc(C3COc4ccccc4O3)nn12 (stereo not given),-8,0,x,-6,0.04,-0.96,x,x
CCc1ccccc1NS(=O)(=O)c1ccc(SC)cc1,-7,0,10,-10,-1.3,3.3*,-22,-36
SMILES,SF-1 act,S1P3 ag,S1P1 ag pot,RORa activator,M1 antagonist,M1 ag,M1 agonist conf,M4 agonist ctr
O=C(NCc1ccco1)c1cccc2ccccc12,-23,-1,6,-17,0.84,11*,-16,-41
CCc1ccccc1NC(=O)CN1CCC(NC(=O)COC)CC1,4,-2,-11,13,-0.4,0.3,x,x
CN(C)c1ccc(N=Cc2nc(-c3ccccc3)oc2O)cc1,18,-1,23,5,0.074,21*,147*,61
COc1cccc(-n2c(C)nnc2SCC(=O)Nc2ccccc2N2CCOCC2)c1,1,-1,-14,-17,-0.068,-0.5,x,x
O=C(O)CNS(=O)(=O)c1ccc(F)cc1,-9,x,x,12,0.11,0.16,x,x
Cc1nc(C)c(C(=O)Nc2ccc(Oc3ccccc3)cc2)o1,13,0,54,12,-0.92,-0.97,x,x
COc1ccc(C(=O)N[C@H]2COC(C)(C)O[C@H]2c2ccccc2)cc1,1,-1,-6,-5,-0.0044,0.26,x,x
CC1(C)NC(=O)N(CC(O)COc2ccccc2C(=O)Nc2ccccc2)C1=O (stereo not given),3,-4,-7,-20,-2.4,5.4*,u,-42
Cc1cc(NC(=O)CCN2C(=O)C3C4C=CC(C4)C3C2=O)c2ccccc2n1 (stereo not given),-6,-1,19,4,-0.28,3.3*,-7.2,-22
COc1ccc(NC(=O)COc2ccccc2C#N)c(S(=O)(=O)N2CCCCC2)c1,2,0,-4,-6,-1.6,4.4*,-16,-26
O=c1[nH]c(NCc2ccccc2)nc2c1CCCC2,6,0,-6,30,-0.012,-0.0073,x,x
Cc1cccc(-n2c(C)nc3c(cnn3-c3ccc(F)cc3)c2=O)c1,-4,-1,31,-26,-0.74,9.4*,-4.2,u
